High-throughput results: PubChem, The Scripps Research Institute Molecular Screening Center
Hits are enriched below; roughly 2.9% of the tested compounds scored in any of these assays.
PRMT1 FP inh: inhibitors of human PRMT1. Q99873. recombinant PRMT1, activity-based probe fluorescence polarization. inhibition, % at 2.79 µM. hit rate 1.3% among 370,000;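 active means inhibition above about 21% made by adding two undisclosed values, limit read from the data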
PAD4 inh: blocks human protein arginine deiminase 4; Q9UM07; hit rate 0.41% among 330,000; inhibition, % at 6.36 µM; recombinant PAD4, RCA probe fluorescence polarization;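 active means percent inhibition above a cutoff equal to the mean of all tested compounds plus 3 SD, cut at about 15% in these data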;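 further: 0% = PAD4 with RCA probe and DMSO and 100% = probe without PAD4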
Target sequence (Q9UM07 whole entry, looked up): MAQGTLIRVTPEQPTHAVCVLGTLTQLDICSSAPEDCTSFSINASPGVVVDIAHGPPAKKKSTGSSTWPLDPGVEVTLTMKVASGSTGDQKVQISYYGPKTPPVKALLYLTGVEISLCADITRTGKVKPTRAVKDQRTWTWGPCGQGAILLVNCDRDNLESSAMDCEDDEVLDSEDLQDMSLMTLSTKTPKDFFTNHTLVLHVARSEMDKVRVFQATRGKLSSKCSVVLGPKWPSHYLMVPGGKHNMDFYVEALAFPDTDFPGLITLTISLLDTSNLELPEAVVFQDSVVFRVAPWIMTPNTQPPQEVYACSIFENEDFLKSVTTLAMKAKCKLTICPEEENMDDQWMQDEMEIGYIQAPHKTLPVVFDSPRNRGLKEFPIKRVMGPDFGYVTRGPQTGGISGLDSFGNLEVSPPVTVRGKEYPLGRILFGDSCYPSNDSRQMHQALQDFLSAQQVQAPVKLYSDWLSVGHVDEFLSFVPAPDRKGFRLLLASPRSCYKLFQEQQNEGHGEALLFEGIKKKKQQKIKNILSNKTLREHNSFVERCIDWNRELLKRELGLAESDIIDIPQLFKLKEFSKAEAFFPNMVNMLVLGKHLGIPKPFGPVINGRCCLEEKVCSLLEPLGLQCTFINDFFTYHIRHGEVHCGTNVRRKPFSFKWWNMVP
SIAE inh: human SIAE inhibition, primary screen; Q9HAT2; inhibition, % at 9.66 µM; AID 1053197; SIAE FP-Rh probe binding, fluorescence polarization; hit rate 0.69% among 370,000;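 active means inhibition above a cutoff: mean of compounds within the control limits plus 3 SD of those, cut at about 17% in these data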;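 further: 0% = plate median of compound wells and 100% = probe without SIAE protein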
HTRA1 inh: inhibitors of human serine peptidase HTRA1; Q92743; recombinant HTRA1, FP-rhodamine activity-based probe, fluorescence polarization; inhibition, % at 5.96 µM; hit rate 0.5% among 340,000; AID 504803; in the data active means inhibition above about 36%;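 further: 0% = enzyme with DMSO and 100% = wells lacking enzyme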
TCR CD3 inh: blocks the human TCR-CD3 interaction; AID 651800; TAMRA-labeled TCR probe fluorescence, biochemical; inhibition, % at 9.4 µM; hit rate 0.37% among 360,000; in the data active means inhibition above about 19%;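 further: recombinant mutant TCR 2C K166C tagged with TAMRA read by polarization; 0% = receptor in buffer alone and 100% = receptor with positive control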
ABHD4 inh: inhibitors of mouse ABHD4; Q8VD66; purified mABHD4, FP-Rh probe fluorescence polarization; inhibition, % at 8.92 µM; hit rate 0.54% among 370,000; AID 720543;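 active means inhibition exceeding the mean over every tested compound plus 3 SD, cut at about 30% in these data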;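 further: 0% = plate median of compound wells and 100% = S159A mutant with DMSO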
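System: mouse ABHD4 enzyme, wild type / Medium: HEPES pH 7.0, NaCl, Pluronic buffer / Reagent: FP-Rh activity-based fluorescent probe / Control set: S159A mutant high control, sample median low control / Detection: fluorescence polarization with parallel and perpendicular emission, 525/598 nm / Schedule: 45 min + 60 min at 25 °C / Compound dosing: 8.92 µM, single dose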
SIAE confirm: confirmation of human SIAE inhibitors; shares compounds with SIAE inh; SIAE FP-Rh activity-based probe, fluorescence polarization; inhibition, % at 9.66 µM; hit rate 13% among 2,300; AID 1117263;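 active means mean inhibition of the replicates above the hit cutoff set in the primary screen, cut at about 17% in these data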;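 further: 0% = SIAE with DMSO and probe and 100% = probe without SIAE; inhibitors lower polarization as more probe stays unbound to SIAE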
* marks the source's active call; other numbers are inactive results; / = no result given.

SMILES	PRMT1 FP inh	PAD4 inh	SIAE inh	HTRA1 inh	TCR CD3 inh	ABHD4 inh	SIAE confirm
Nc1ccc2nc(-c3cc(Cl)c(N)c(Cl)c3)[nH]c2c1	0	-6	24*	32	-11	22	13
CCn1nc(NS(=O)(=O)c2ccc(NC(C)=O)cc2)c2cc3cccc(C)c3nc21	0	0	18*	6	3	8	-3
COc1ccc(NC(=O)Nc2ccc(F)cc2F)cc1	-1	3	2	6	5	2	/
NNC(=O)c1cc2ccccc2cc1O	2	-4	18*	31	5	21	6
Cc1cc(O)cc(=O)n1-c1cccc([N+](=O)[O-])c1	1	/	-4	/	-3	1	/
Cc1ccc(S(=O)(=O)N(C)c2ccccc2C(=O)N2CCCC2)cc1	0	-4	17*	5	2	4	5
CCc1ccccc1NC(=O)CN(C)C(=O)CSc1nn(-c2ccc(F)cc2)c(=S)s1	-1	-3	18*	-9	-1	-11	0
CC1CN(S(=O)(=O)c2cccc(C(=O)N(Cc3nnc(-c4ccccc4Cl)o3)C3CC3)c2)CC(C)O1 (centres undefined)	3	0	17*	2	-11	1	-2
CC1=NN(c2cccc([N+](=O)[O-])c2)C(=O)C1	3	-14	17*	-12	1	6	2
COc1cc2[nH]c3c(N4CCN(c5ccc(Cl)cc5)CC4)ncnc3c2cc1OC	-3	-3	30*	2	5	11	25*
COc1ccc(OC)c(Nc2nc(NCc3ccco3)c3ccccc3n2)c1	-1	-3	18*	23	6	15	11
COCCNc1nc(NCc2ccc(NC(C)=O)cc2)c2sc(-c3ccccc3)cc2n1	-4	/	27*	/	-10	22	18*
CC(C)(C)NCCC(O)c1cc(C(F)(F)F)nc2c(C(F)(F)F)cccc12 (centres undefined)	-2	/	78*	6	-6	11	-5
CCOC(=O)c1ccc(N2C(=O)CC(N3CCC(O)(c4ccc(Br)cc4)CC3)C2=O)cc1 (centres undefined)	8	-6	-1	4	1	2	/
COc1ccc(C[N+]2=C(N)NC3=C4CCCCC4n4c(=O)n(-c5ccccc5)c(=O)n4C3C2)c(OC)c1 (centres undefined)	1	/	0	/	/	20	/
CN(CC(=O)N1CCc2[nH]c3ccc(F)cc3c2C1)CC1OCCO1	-1	-1	12	/	8	-2	/
CCCCCCCCN1CN2Cc3ccc(C)cc3C2CS1(=O)=O (centres undefined)	4	/	-5	/	/	-2	/
CC(C)CN1CN2Cc3cc(F)ccc3C2CS1(=O)=O (centres undefined)	1	/	-2	/	/	3	/
COc1cccc(C2C3CN(C)CC=C3C(C#N)=C(N)C2(C#N)C#N)c1OC (centres undefined)	1	6	0	11	-1	6	/
CN(CCCCCCCCC(=O)/C=N/O)Cc1ccccc1	-1	2	22*	5	0	4	9
CCOCCCNCC(=O)N1CCN(S(=O)(=O)c2ccc(C)cc2)CC1	-2	2	17*	6	-2	-2	-1
O=C(Nc1ccc(F)cc1)OCc1cn(Cc2ccc(F)cc2F)nn1	-2	/	-3	/	/	-3	/
Nc1ccc2nc(-c3cccc(-c4nc5ccc(N)cc5[nH]4)c3)[nH]c2c1	4	-22	26*	8	-10	-3	37*
Nc1ncnc2c1ncn2[C@@H]1O[C@H](C(=O)NCCc2ccc(F)cc2)[C@@H](O)[C@H]1O	0	/	23*	/	4	-1	22*
O=C(OC12CCCN(C1)/C(=C/c1cccc(Cl)c1)C2)c1ccco1 (centres undefined)	1	/	0	/	/	-11	/
SMILES	PRMT1 FP inh	PAD4 inh	SIAE inh	HTRA1 inh	TCR CD3 inh	ABHD4 inh	SIAE confirm
O=C(OCC#CCSc1nnc(-c2cccc3ccccc23)o1)C1CCC1	1	/	4	/	/	-11	/
CCN=C1NC(c2ccc(C(F)(F)F)cc2)C(C(=O)OC)=C(C)N1Cc1ccccc1C(F)(F)F (centres undefined)	1	/	0	/	-2	10	/
CCC(NC(=O)Cn1c(-c2ccccc2)cc(C(C)=O)c1C)c1ccccc1 (centres undefined)	0	/	-1	/	/	-12	/
CSc1ccccc1OCc1cc(C(=O)N[C@H]2CCCCNC2=O)no1	2	0	2	-9	-4	5	/
Cc1ccc(-c2ccc(/C=C(\C#N)C(=O)Nc3cc(C)nn3-c3ccccc3)o2)cc1	/	2	/	/	/	/	/
O=C(COC(=O)c1cc(S(=O)(=O)N2CCCC2)ccc1O)Nc1ccc(S(=O)(=O)N2CCOCC2)cc1	-1	0	-3	3	3	1	/
O=C(NCc1cccs1)c1cccc(Nc2nc3ccc(Br)cc3[nH]2)c1	-1	-4	43*	7	-3	14	22*
CC(Sc1nnc(NCc2ccccc2)s1)C(=O)Nc1ccc2c(c1)C(=O)c1ccccc1C2=O (centres undefined)	17	2	18*	-1	-7	22	-28
CCn1c(SCC(=O)Nc2ccc(OC)c(OC)c2)nc2c(c1=O)SCC2	10	5	19*	4	-4	6	-1
CCOC(=O)C1CCCN(C(=O)c2ccc(OC)c([N+](=O)[O-])c2)C1 (centres undefined)	4	0	30*	4	-2	5	-3
CCNC(=S)NNC(=O)c1cc(-c2cccc(OC)c2)nc2ccccc12	-3	-3	22*	1	3	11	1
Cc1ccc(-n2c(CNc3ccc(F)cc3)nnc2SCC(=O)O)cc1	-1	-2	20*	/	4	2	4
CCn1c(=O)n2n(c1=O)[C@]1(C=C(C)C2)CN(Cc2ccc(OC)cc2OC)C(NC(=O)c2ccccc2)=N1	-2	/	2	/	/	-4	/
O=[N+]([O-])c1ccc(N2CCN(Cc3ccc4c(c3)OCO4)CC2)nc1	1	0	24*	3	-9	-5	0
CCn1c(-c2ccccc2)csc1=Nc1ccc(O)cc1	4	-2	25*	11	-8	-1	4
C[C@H](CO)N1C[C@H](C)[C@@H](CN(C)C(=O)NC2CCCCC2)Oc2c(NC(=O)C3CCCCC3)cccc2C1=O	-1	-2	5	-1	1	6	/
CN(/N=C/c1ccc(O)cc1O)c1nc(-c2ccccc2)cc(-c2ccccc2)n1	0	-5	20*	18	-5	1	6
Cc1sc(N/N=C/c2cccnc2)nc1-c1ccccc1	-1	-4	17*	3	0	11	0
C=CC[C@H]1c2ccccc2[C@H]2N3N=Cc4ccccc4[C@H]3[C@H](CCCC)C(=O)N2N1C(=O)NCc1ccccc1	-1	/	0	/	/	1	/
Cc1cc2ccccc2n1CCNC(=O)C1CCCC1	14	-1	8	25	-2	-2	/
O=S(=O)(CC1NCc2cc(F)ccc21)NCc1ccccc1 (centres undefined)	-1	/	-2	/	/	-7	/
CC(=O)N1CCN(C(=O)c2ccc(CNC(=O)c3cccc(Br)c3)cc2)CC1	1	/	4	/	/	2	/
O=C(CCn1nnc(-c2cccs2)n1)NCc1ccco1	0	/	-6	/	/	-3	/
C=CCN(C)CC#Cc1ccc(C)cc1	0	/	-3	/	/	5	/
